ChEMBL document CHEMBL1926538, “3,5-Disubstituted-thiazolidine-2,4-dione analogs as anticancer agents: design, synthesis and biological characterization” (Eur J Med Chem, 2012)
Calls of active or inactive are those of the source. No cut-off for these calls is given here.

What was measured:
U-937 [1] = test: Induction of apoptosis in human U937 cells assessed as viable cells at 3 uM after 6 hrs by annexinV-propidium iodide staining-based flow cytometric analysis (reference value: 80.3%); format: functional; settings: U-937, 6 h, read-out: Activity
[2] = biological target: Serine/threonine-protein kinase D2 (Homo sapiens) (UniProt Q9BZL6); test: Inhibition of PKD2 at 10 uM
[3] = Inhibition of P70S6K at 10 uM
[4] = biological target: Mitogen-activated protein kinase kinase kinase kinase 4 (Homo sapiens) (UniProt O95819); test: Inhibition of HGK at 10 uM
[5] = biological target: Fibroblast growth factor receptor 1 (Homo sapiens) (UniProt P11362); test: Inhibition of FGFR1 at 10 uM
PC-3 = test: Growth inhibition of human PC3 cells after 24 hrs by MTS assay; format: functional, cell-based
Method in brief: (§1)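 Cells in RPMI 1640 with 10% heat-inactivated FBS, seeded 2 × 10⁴ cells/well and exposed 24 h. MTS reagent added, then 1 h further incubation at 37 °C, 5% CO₂. Formazan absorbance read at 490 nm. Viability expressed as percentage of untreated controls.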

U-937 [6] = test: Growth inhibition of human U937 cells after 24 hrs by MTS assay; format: functional, cell-based; settings: U-937, 24 h; method in brief: as §1
U-937 [7] = test: Cell cycle arrest in human U937 cells assessed as sub-diploid apoptotic fraction at 15 uM after 24 hrs by propidium iodide staining-based flow cytometric analysis; format: functional
Method in brief: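 Cells cultured in RPMI 1640 with 10% FBS and treated 24 h at the indicated concentrations. Stained with propidium iodide for 4 h at 4 °C in the dark. Flow cytometry gave the percentage of cells in G₀/G₁, S, G₂/M and sub-G₁ phases.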

Sequence of Fibroblast growth factor receptor 1 (Homo sapiens) (P11362 22-822 limits assumed): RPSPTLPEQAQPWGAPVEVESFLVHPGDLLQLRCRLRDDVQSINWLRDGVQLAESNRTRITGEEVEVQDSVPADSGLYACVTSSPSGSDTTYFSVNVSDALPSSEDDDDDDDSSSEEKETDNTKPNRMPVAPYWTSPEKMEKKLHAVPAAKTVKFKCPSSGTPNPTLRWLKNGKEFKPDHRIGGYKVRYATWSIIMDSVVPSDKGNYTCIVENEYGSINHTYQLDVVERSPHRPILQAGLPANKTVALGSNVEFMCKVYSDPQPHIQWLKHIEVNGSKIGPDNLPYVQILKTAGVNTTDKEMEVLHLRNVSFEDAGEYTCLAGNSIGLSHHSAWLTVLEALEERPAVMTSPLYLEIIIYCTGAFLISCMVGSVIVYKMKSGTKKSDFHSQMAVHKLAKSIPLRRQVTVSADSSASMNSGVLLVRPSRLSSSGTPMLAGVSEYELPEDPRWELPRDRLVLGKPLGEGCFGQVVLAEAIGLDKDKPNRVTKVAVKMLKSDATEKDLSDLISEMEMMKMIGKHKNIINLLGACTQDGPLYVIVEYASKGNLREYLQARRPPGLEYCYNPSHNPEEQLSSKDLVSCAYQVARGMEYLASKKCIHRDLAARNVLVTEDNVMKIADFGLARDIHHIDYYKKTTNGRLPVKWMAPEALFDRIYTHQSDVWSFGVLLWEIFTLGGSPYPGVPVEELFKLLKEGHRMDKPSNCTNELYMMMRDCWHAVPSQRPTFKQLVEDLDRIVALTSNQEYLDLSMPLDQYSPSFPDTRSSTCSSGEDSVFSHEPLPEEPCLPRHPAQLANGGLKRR
Sequence of Mitogen-activated protein kinase kinase kinase kinase 4 (Homo sapiens) (O95819 2-1239 limits assumed): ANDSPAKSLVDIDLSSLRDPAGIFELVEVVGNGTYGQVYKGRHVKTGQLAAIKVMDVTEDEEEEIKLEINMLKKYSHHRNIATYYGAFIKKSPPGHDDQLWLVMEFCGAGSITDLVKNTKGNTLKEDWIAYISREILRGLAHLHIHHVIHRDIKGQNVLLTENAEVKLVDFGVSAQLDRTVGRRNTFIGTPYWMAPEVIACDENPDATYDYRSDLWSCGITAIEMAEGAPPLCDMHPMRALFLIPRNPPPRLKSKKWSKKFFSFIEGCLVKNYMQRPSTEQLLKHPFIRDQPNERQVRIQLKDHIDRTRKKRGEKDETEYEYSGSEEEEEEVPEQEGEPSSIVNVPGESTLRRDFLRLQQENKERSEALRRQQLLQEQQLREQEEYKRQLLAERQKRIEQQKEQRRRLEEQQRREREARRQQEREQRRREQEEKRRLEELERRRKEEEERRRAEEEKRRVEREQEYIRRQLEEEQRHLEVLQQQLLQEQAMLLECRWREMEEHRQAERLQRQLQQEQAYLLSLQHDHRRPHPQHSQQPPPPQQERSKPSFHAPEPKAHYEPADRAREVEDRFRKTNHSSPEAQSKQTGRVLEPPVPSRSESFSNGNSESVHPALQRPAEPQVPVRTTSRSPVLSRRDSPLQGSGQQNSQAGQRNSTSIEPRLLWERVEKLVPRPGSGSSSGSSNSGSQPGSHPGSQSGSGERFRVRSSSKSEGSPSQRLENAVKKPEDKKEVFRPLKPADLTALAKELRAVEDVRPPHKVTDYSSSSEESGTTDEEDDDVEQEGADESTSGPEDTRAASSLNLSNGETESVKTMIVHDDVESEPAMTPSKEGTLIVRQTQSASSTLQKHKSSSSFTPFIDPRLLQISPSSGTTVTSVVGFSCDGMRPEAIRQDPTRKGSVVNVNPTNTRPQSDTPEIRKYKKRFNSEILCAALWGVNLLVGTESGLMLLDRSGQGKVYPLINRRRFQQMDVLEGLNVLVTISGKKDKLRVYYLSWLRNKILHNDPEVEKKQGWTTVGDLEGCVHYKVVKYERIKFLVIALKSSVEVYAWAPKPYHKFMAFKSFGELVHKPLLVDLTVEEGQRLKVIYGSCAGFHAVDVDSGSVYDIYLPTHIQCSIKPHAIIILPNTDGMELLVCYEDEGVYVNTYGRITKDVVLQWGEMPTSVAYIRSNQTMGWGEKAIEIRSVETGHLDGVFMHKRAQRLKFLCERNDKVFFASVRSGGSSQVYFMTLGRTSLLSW
Sequence of Serine/threonine-protein kinase D2 (Homo sapiens) (Q9BZL6 whole entry): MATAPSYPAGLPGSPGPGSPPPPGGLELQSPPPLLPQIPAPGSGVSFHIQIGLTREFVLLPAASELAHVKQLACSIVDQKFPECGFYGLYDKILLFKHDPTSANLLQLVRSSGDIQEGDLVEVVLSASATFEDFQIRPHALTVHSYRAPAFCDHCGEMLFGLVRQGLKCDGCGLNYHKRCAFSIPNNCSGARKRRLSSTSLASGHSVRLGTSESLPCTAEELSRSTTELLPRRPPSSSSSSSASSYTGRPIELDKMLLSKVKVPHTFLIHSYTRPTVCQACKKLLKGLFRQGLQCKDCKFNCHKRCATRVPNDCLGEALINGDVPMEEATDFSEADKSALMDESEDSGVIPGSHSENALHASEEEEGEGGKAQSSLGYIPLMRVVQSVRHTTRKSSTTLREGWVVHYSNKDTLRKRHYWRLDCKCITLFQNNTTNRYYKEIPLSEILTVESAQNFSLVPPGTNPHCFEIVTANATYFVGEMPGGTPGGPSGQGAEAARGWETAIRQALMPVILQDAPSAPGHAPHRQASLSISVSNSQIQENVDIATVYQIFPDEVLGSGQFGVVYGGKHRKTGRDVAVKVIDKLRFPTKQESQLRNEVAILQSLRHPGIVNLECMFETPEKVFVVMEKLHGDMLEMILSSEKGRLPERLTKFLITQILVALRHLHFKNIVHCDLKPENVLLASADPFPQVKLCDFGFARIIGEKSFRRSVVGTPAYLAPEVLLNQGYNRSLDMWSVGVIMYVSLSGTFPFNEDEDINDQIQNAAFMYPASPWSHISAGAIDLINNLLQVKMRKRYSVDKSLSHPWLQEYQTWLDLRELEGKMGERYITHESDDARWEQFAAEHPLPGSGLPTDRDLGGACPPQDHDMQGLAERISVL

inhibition [2]: 0%
inhibition [3]: 5%
inhibition [4]: -1%
inhibition [5]: 3%
IC50 (U-937 [6]): 3.4 µM
Compound: NCCN1C(=O)S/C(=C\CCC2CCCCC2)C1=O
viability at 3 µM (U-937 [1]): 75.7%
growth inhibition (GI) (PC-3): Active
Activity (U-937 [7]): 64.3%
